Measurements reported in ChEMBL document CHEMBL5149972, “Novel Antimalarial Tetrazoles and Amides Active against the Hemoglobin Degradation Pathway in Plasmodium falciparum” (J Med Chem, 2021).
Converted amounts (≈) assume the structure as drawn. The source made the active and inactive calls. No cut-off for these calls is given here.

Assays:
Plasmodium falciparum [1] = test: Antiplasmodial activity against Plasmodium falciparum mature stage V gametocyte assessed as inhibition of male gametocyte formation at 25 uM by luciferase reporter assay; format: functional, organism-based
[2] = Kinetic solubility of compound in PBS at pH 2 by HPLC analysis; format: physicochemical; details: read-out: Kinetic_solubility
HepG2 = test: (§1) Cytotoxicity against human HepG2 cells assessed as reduction in cell viability incubated for 72 hrs by CellTiter-Glo assay; format: toxicity, cell-based; details: hepg2, 72 h
[3] = Metabolic stability in human liver microsomes assessed as intrinsic clearance per mg of protein at 1 uM incubated for 60 mins presence of NADPH regenerating buffer system by LC-MS analysis; format: ADME, Microsome; details: 1 h
Plasmodium falciparum [4] = test: Antiplasmodial activity against asexual blood stage Plasmodium falciparum 3D7 infected in human RBC assessed as parasite growth inhibition incubated for 72 hrs by SYBR Green dye based fluorescence assay; format: functional, organism-based; details: Plasmodium falciparum, 3D7, Erythrocyte, 72 h
In short: (§2)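 Blood-stage cultures at 2% hematocrit, human O+ RBCs, RPMI 1640 + 25 mM HEPES, 0.5% Albumax-I, 23 mM bicarbonate, 92 μM hypoxanthine. Start at 0.5% parasitemia; 72 h at 37°C, 5% CO₂; freeze-thaw, then SYBR Green in saponin/Triton lysis buffer, 4 h RT dark; fluorescence ex 485/em 535 nm. 10-point curves, technical duplicates or triplicates, final 0.5% DMSO; four-parameter fit gives EC₅₀; mean ± std dev of biological replicates.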

Plasmodium falciparum [5] = test: Antiplasmodial activity against Plasmodium falciparum mature stage V gametocyte assessed as inhibition of female gametocyte formation by luciferase reporter assay; format: functional, organism-based
Plasmodium falciparum [6] = test: Antiplasmodial activity against drug resistant Plasmodium falciparum Dd2 infected in human RBC assessed as parasite growth inhibition incubated for 72 hrs by SYBR Green dye based fluorescence assay; format: functional, organism-based; details: Plasmodium falciparum, Dd2, Erythrocyte, 72 h; in short: as §2
Plasmodium berghei = test: Antiplasmodial activity against liver stage Plasmodium berghei ANKA expressing GFP-Luc-SMCO infected in human HepG2-A16-CD81EGFP cells assessed as reduction in liver-stage development of luciferase-expressing parasite by luciferase reporter gene based bioluminescence assay; format: functional, organism-based
In short: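 Pb-Luc (P. berghei ANKA-GFP-Luc-SMCON) sporozoites infect HepG2-A16-CD81EGFP cells in phenol red-free DMEM with 5% FBS, glutamine, penicillin/streptomycin; compounds scored for blocking liver-stage development by luciferase signal.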

[7] = Kinetic solubility of compound in PBS at pH 6.5 by HPLC analysis; format: physicochemical; details: read-out: Kinetic_solubility
Plasmodium falciparum [8] = test: Antiplasmodial activity against lab-derived MMV390048 resistant Plasmodium falciparum Dd2-Pfpi4K mutant infected in human RBC assessed as parasite growth inhibition incubated for 72 hrs by SYBR Green dye based fluorescence assay; format: functional, organism-based; details: Erythrocyte
Plasmodium falciparum [9] = test: Antiplasmodial activity against Plasmodium falciparum 3D7 assessed as parasite growth inhibition incubated for 48 hrs followed by compound washout further infected in RBC cells for 28 days by hemocrit analysis; format: functional, organism-based
Plasmodium falciparum [10] = test: Antiplasmodial activity against lab-derived ELQ300 resistant Plasmodium falciparum Dd2-PfCytB mutant infected in human RBC assessed as parasite growth inhibition incubated for 72 hrs by SYBR Green dye based fluorescence assay; format: functional, organism-based; details: Erythrocyte
Plasmodium falciparum [11] = test: Antiplasmodial activity against chloroquine resistant Plasmodium falciparum Dd2-GC03 mutant replaced with 3D7 pfcrt sequence at endogenous pfcrt Dd2 locus infected in human RBC assessed as parasite growth inhibition incubated for 72 hrs by SYBR Green dye based fluorescence assay; format: functional, organism-based; details: Erythrocyte
In short: (§3)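 Gene-edited Dd2 lines with the endogenous pfcrt locus replaced by zinc-finger nuclease editing. Concentration-response curves run with technical duplicates at each concentration; values are the average of two biological replicates, with std dev given where more replicates were collected.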

[12] = as §1; format: toxicity, cell-based; details: HepG2 cells
Plasmodium falciparum [13] = test: Antiplasmodial activity against chloroquine, atovaquone and pyrimethamine resistant Plasmodium falciparum TM90C2B infected in human RBC assessed as parasite growth inhibition incubated for 72 hrs by SYBR Green dye based fluorescence assay; format: functional, organism-based; details: Erythrocyte
Plasmodium falciparum [14] = test: Antiplasmodial activity against chloroquine and pyrimethamine resistant Plasmodium falciparum Dd2 infected in human RBC assessed as parasite growth inhibition incubated for 72 hrs by SYBR Green dye based fluorescence assay; format: functional, organism-based; details: Dd2, Erythrocyte
In short: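 O+ human RBCs at 2% hematocrit and 0.5% starting parasitemia, in RPMI 1640 with 25 mM HEPES, 0.5% Albumax-I, bicarbonate and hypoxanthine. Serial dilutions in triplicate, 0.5% DMSO final, 72 h at 37°C, 5% CO2. Frozen at −80°C, lysed with SYBR Green in saponin/Triton buffer for 4 h in the dark. Ex 485/em 535 nm. EC50 from four-parameter fit; biphasic fit where curves were biphasic.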

Plasmodium falciparum [15] = test: Antiplasmodial activity against Plasmodium falciparum 3D7 infected in human RBC assessed as parasite growth inhibition incubated for 48 hrs by 3H-hypoxanthine incorporation assay; format: functional, organism-based; details: 3D7, Erythrocyte
Plasmodium falciparum [16] = test: Antiplasmodial activity against chloroquine and pyrimethamine resistant Plasmodium falciparum 7G8 infected in human RBC assessed as parasite growth inhibition incubated for 72 hrs by SYBR Green dye based fluorescence assay; format: functional, organism-based; details: 7G8, Erythrocyte
Plasmodium falciparum [17] = test: (§4) Antiplasmodial activity against chloroquine resistant Plasmodium falciparum Dd2-Dd2 mutant replaced with recombinant Dd2 sequence at endogenous pfcrt Dd2 locus infected in human RBC assessed as parasite growth inhibition incubated for 72 hrs by SYBR Green dye based fluorescence assay; format: functional, organism-based; details: Erythrocyte; in short: as §3
Plasmodium falciparum [18] = test: as §4, with “chloroquine and piperaquine” for “chloroquine”, “Dd2-M343L” for “Dd2-Dd2”, “with endogenous pfcrt locus with the” for “with”, “sequence and the PPQ resistance-conferring M343L” for “sequence”; format: functional, organism-based; details: Erythrocyte; in short: as §3
Plasmodium falciparum [19] = test: Antiplasmodial activity against piperaquine and pyrimethamine resistant Plasmodium falciparum RF12 infected in human RBC assessed as parasite growth inhibition incubated for 72 hrs by SYBR Green dye based fluorescence assay; format: functional, organism-based; details: RF12, Erythrocyte
Plasmodium falciparum [20] = test: Antiplasmodial activity against lab-derived DSM265 resistant Plasmodium falciparum Dd2-PfDHODH mutant infected in human RBC assessed as parasite growth inhibition incubated for 72 hrs by SYBR Green dye based fluorescence assay; format: functional, organism-based; details: Erythrocyte
[21] = Inhibition of hemozoin formation in sorbitol-synchronized early ring stage plasmodium falciparum NF54 trophozoites assessed as fold increase in free heme-Fe level at 3 times EC50 incubated for 32 hrs by flow cytometry analysis; format: functional
In short: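 Trophozoites were saponin-released (0.05%), PBS-washed, counted by flow cytometry, then hypotonically lysed and sonicated. Heme was fractionated with HEPES, SDS, pyridine and NaOH and read as Fe(III)heme–pyridine absorbance against a heme standard curve (fg/cell). Three biological replicates; Student's t-test.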

Plasmodium falciparum [22] = test: Antiplasmodial activity against chloroquine and pyrimethamine resistant Plasmodium falciparum K1 infected in human RBC assessed as parasite growth inhibition incubated for 72 hrs by SYBR Green dye based fluorescence assay; format: functional, organism-based; details: K1, Erythrocyte
Plasmodium falciparum [23] = test: Antiplasmodial activity against Plasmodium falciparum NF54 infected in human RBC assessed as parasite growth inhibition incubated for 72 hrs by SYBR Green dye based fluorescence assay; format: functional, organism-based; details: NF54, Erythrocyte
Plasmodium falciparum [24] = test: Antiplasmodial activity against lab-derived […] resistant Plasmodium falciparum Dd2-PfeEF2 mutant infected in human RBC assessed as parasite growth inhibition incubated for 72 hrs by SYBR Green dye based fluorescence assay; format: functional, organism-based; details: Erythrocyte
Hemozoin = test: Inhibition of Beta-hematin assessed as bis-pyridyl-Fe(III)PPIX complex formation incubated for 5 hrs by NP40 detergent-mediated colorimetric assay
Plasmodium falciparum [25] = test: Inhibition of hemozoin formation in sorbitol-synchronized early ring stage plasmodium falciparum NF54 trophozoites assessed as decrease in free hemozoin-Fe level at 0.5 to 3 times EC50 incubated for 32 hrs by flow cytometry analysis; format: functional; details: DDE = dose-dependent effect
Plasmodium falciparum [26] = test: Antiplasmodial activity against Plasmodium falciparum NF54 expressing transgenic luciferase assessed as parasite kill rate at trophozoite stage incubated for 72 hrs by bioluminescence relative rate of kill (BRRoK) assay; format: functional, organism-based; details: RBC
Plasmodium falciparum [27] = test: Inhibition of hemozoin formation in sorbitol-synchronized early ring stage plasmodium falciparum NF54 trophozoites assessed as increase in free heme-Fe level at 0.5 to 3 times EC50 incubated for 32 hrs by flow cytometry analysis; format: functional; details: DDE = dose-dependent effect
Plasmodium falciparum [28] = test: Antiplasmodial activity against Plasmodium falciparum NF54 expressing transgenic luciferase assessed as parasite kill rate at trophozoite stage incubated for 6 hrs by bioluminescence relative rate of kill (BRRoK) assay; format: functional, organism-based; details: RBC
Plasmodium falciparum [29] = test: Inhibition of hemozoin formation in sorbitol-synchronized early ring stage plasmodium falciparum NF54 trophozoites assessed as increase in free heme level at 0.5 to 3 times EC50 incubated for 32 hrs by flow cytometry analysis; format: functional; details: DDE = dose-dependent effect
Plasmodium falciparum [30] = test: Inhibition of hemozoin formation in sorbitol-synchronized early ring stage plasmodium falciparum NF54 trophozoites assessed as decrease in free hemozoin level at 0.5 to 3 times EC50 incubated for 32 hrs by flow cytometry analysis; format: functional; details: DDE = dose-dependent effect

Cc1ccccc1N(C)C(=O)C(c1cccnc1)N(Cc1cc(C(F)(F)F)ccc1F)C1CC1 (racemic)
EC50 (Plasmodium falciparum [1]): 60000 nM | solubility kinetic [2]: > 47 µg/mL | CC50 (HepG2): > 30000 nM | CLH [3]: 548 µL/min/mg | EC50 (Plasmodium falciparum [4]): 310 nM | EC50 (Plasmodium falciparum [5]): > 25000 nM | EC50 (Plasmodium falciparum [6]): 460 nM | EC50 (Plasmodium berghei): 7000 nM | solubility kinetic [7]: 1.5 µg/mL (≈ 3.18 µM)

Cc1ccccc1-n1nnnc1C(c1cncnc1)N(Cc1cccc(C(F)(F)F)c1)C1CC1 (racemic)
EC50 (Plasmodium falciparum [8]): 2000 nM | Activity (Plasmodium falciparum [9]): Active | EC50 (Plasmodium falciparum [10]): 2000 nM | EC50 (Plasmodium falciparum [11]): 4800 nM | solubility kinetic [2]: 1.5 µg/mL (≈ 3.22 µM) | CC50 at 72 h [12]: 33000 nM | EC50 (Plasmodium falciparum [13]): 660 nM | EC50 (Plasmodium falciparum [4]): 400 nM | EC50 (Plasmodium falciparum [14]): 1800 nM | EC50 (Plasmodium falciparum [15]): 1700 nM | EC50 (Plasmodium falciparum [16]): 160 nM | EC50 (Plasmodium falciparum [17]): 2400 nM | EC50 (Plasmodium falciparum [18]): 900 nM | EC50 (Plasmodium falciparum [6]): 1800 nM | EC50 (Plasmodium falciparum [19]): 1100 nM | EC50 (Plasmodium falciparum [20]): 2000 nM | fold change (FC) [21]: 6 | EC50 (Plasmodium falciparum [22]): 460 nM | EC50 (Plasmodium falciparum [23]): 830 nM | EC50 (Plasmodium falciparum [24]): 1600 nM | IC50 (Hemozoin): 310000 nM | solubility kinetic [7]: 1.5 µg/mL (≈ 3.22 µM)

CCN(CC)CCCC(C)Nc1ccnc2cc(Cl)ccc12 (stereo unspecified) [CHLOROQUINE]
inhibition (Plasmodium falciparum [25]): Dde | CC50 at 72 h [12]: > 30000 nM | Activity (Plasmodium falciparum [26]): Active | inhibition (Plasmodium falciparum [27]): Dde | Activity (Plasmodium falciparum [28]): Active | EC50 (Plasmodium falciparum [4]): 14 nM | EC50 (Plasmodium falciparum [15]): 21 nM | IC50 (Hemozoin): 19000 nM | inhibition (Plasmodium falciparum [29]): Dde | inhibition (Plasmodium falciparum [30]): Dde
